GSTO1 counter = counter-screen for RBBP9 inhibitors: inhibitors of human GSTO1 | hit rate 1.1% among 300,000 | inhibition, % at 5.96 µM | P78417 | recombinant GSTO1, activity-based probe fluorescence polarization;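 active means inhibition above the campaign mean inhibition plus 3 SD, cut at about 35% in these data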;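 further: 0% = GSTO1-1 with DMSO and 100% = wells lacking GSTO1-1 enzyme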
UBC9 SUMO inh = blocks human SUMOylation mediated by UBC9; HTRF SUMOylation assay, SAE1/SAE2 + UBC9, in vitro; inhibition, % at 35 µM; hit rate 0.36% among 290,000; AID 2006; in the data active means inhibition above about 50%, passing the limit was not always enough
Target sequence (P63279 whole entry, looked up): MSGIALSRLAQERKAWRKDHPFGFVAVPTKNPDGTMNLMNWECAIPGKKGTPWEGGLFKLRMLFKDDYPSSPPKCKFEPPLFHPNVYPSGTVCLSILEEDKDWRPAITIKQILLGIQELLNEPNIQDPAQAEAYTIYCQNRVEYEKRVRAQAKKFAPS
PAD4 inh = blocks human protein arginine deiminase 4. Q9UM07. recombinant PAD4, RCA probe fluorescence polarization. inhibition, % at 6.36 µM. hit rate 0.41% among 330,000;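 active means percent inhibition above a cutoff equal to the mean of all tested compounds plus 3 SD, cut at about 15% in these data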;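 further: 0% = PAD4 with RCA probe and DMSO and 100% = probe without PAD4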
JMJD2C inh = blocks human GASC-1 demethylase activity | Q9H3R0 | GST-JMJD2C(1-420) H3K9me3 demethylation, DELFIA europium | inhibition, % at 2.35 µM | hit rate 0.069% among 330,000 | AID 2099;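 active means more than half of a compound's replicate wells show inhibition beyond 50%, single wells judged on their own value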;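 further: signal counts dimethyl H3K9 product captured on neutravidin plate; 0% = median of DMSO wells and 100% = 0.3 times that DMSO median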
Target sequence (Q9H3R0 1-420 limits assumed): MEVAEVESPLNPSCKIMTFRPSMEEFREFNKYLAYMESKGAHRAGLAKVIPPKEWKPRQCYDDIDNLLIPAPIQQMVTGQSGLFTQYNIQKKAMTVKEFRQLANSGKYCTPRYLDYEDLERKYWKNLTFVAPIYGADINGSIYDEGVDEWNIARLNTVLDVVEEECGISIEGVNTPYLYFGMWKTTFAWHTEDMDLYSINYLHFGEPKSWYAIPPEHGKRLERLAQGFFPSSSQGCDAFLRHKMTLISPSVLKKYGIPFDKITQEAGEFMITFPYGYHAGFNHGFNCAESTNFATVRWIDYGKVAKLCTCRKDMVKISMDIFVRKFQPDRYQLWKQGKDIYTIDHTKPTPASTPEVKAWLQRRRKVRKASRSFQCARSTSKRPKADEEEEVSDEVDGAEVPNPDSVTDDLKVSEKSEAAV
TDP2 inh = TDP2 (human) inhibition, absorbance primary screen; hit rate 0.34% among 370,000; recombinant TDP2, T5PNP hydrolysis, p-nitrophenol absorbance 415 nm; AID 720702; inhibition, % at 12.8 µM; O95551;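 active means inhibition above the mean of all tested compounds plus 3 SD, set per campaign, cut at about 25% in these data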;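 further: 0% = DMSO with enzyme and 100% = buffer with substrate but no TDP2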
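Assay system: Recombinant human TDP2 | Quantity: 120 nM TDP2 per well | Incubation: 2 h at 37 °C | Signal: Epi absorbance | Evaluation: Percent inhibition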
Apaf1 inhib = inhibitors of human Apaf-1 apoptosome. O14727. reconstituted apoptosome caspase-3 activity, DEVD-Rh110 fluorescence. inhibition, % at 20 µM. hit rate 0.71% among 330,000. AID 489030; active means inhibition of at least 40% at 20 µM;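 further: plate controls were DMSO wells for no effect and DEVD-CHO caspase inhibitor wells for full effect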
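System: Apoptosome proteins | Medium: Hepes pH 7.5 with detergent and BSA | Also added: Cytochrome c trigger plus (Z-DEVD)2-Rh110 caspase-3 substrate | Incubation: 30 min compound preincubation, 50 min activation, room temperature | Detection: Rhodamine 110 fluorescence at Ex 480/Em 540 nm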
PAD4 FP conf = PAD4 (human) inhibition, confirmed; shares compounds with PAD4 inh; recombinant PAD4, RCA probe fluorescence polarization; inhibition, % at 6.36 µM; hit rate 28% among 1,200;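 active means mean inhibition across replicates above the hit cutoff set by the earlier primary screen, cut at about 15% in these data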;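 further: inhibitors block active-site labeling by the probe so polarization falls; 0% = PAD4 with probe and DMSO and 100% = probe without PAD4 enzyme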
* marks the source's active call; other numbers are inactive results; u = inconclusive; x = no result given; + = active, no number. Only some compounds are listed: those with a hit (about 1.6% of all), similar ones and a draw of the others.

SMILES	GSTO1 counter	UBC9 SUMO inh	PAD4 inh	JMJD2C inh	TDP2 inh	Apaf1 inhib	PAD4 FP conf
CCC1(C)Cc2c(sc3nc(SC)[nH]c(=S)c23)CO1 (stereo not drawn)	-9	14	36*	3	x	6	27*
COc1ccc(CSc2nnc(SCc3ccccc3)s2)cc1	x	x	x	x	-8	x	x
COc1ccc(/C(C)=N/OC/C(O)=C(\C#N)c2nc3ccccc3[nH]2)cc1OC	20	45	-1	-21	4	-1	x
CCOC(=O)CC(/C(C)=N\O)c1ccccc1 (stereo not drawn)	3	14	21*	8	-11	1	-6
Cc1cc(C(=O)N/N=C/c2cc(Br)cc(Br)c2OC(=O)c2ccccc2)n[nH]1	-6	-44	3	6	x	-4	x
Clc1cccc(-c2ccc(C=Nc3ccc(N4CCOCC4)cc3)o2)c1	8	-8	19*	7	13	x	5
N#Cc1c(-c2ccco2)cc(-c2ccccc2)[nH]c1=O	5	36	-3	-1	10	-5	x
NC(=O)c1ccc(NC(=O)CSC(=O)c2ccccc2)cc1	x	x	17*	1	-1	-6	8
COc1cccc(N2CCN(C(=O)c3cn(Cc4ccccc4)nc3-c3cccnc3)CC2)c1	x	x	21*	-7	2	4	0
COc1ccc(N2CSC3=C(C#N)C(c4ccc(OC)c(OC)c4)CC(=O)N3C2)c(OC)c1 (stereo not drawn)	28	13	-14	-1	-2	25	x
C=CCN(C(=O)c1csnn1)C(C(=O)NCc1ccc(F)cc1)c1ccc(F)cc1 (stereo not drawn)	0	-8	15*	-2	10	1	-7
COC(=O)c1ccc(C(=O)OC)c(NC(=O)COc2ccccc2OC)c1	-3	-13	16*	4	0	11	18*
CCC(=O)N(Cc1cc(=O)[nH]c2ccccc12)c1ccc(C)cc1	-17	11	15*	-8	-22	-3	0
COc1ccccc1N1C(=O)c2ccc(C(=O)Nc3cccc(C(C)=O)c3)cc2C1=O	0	14	37*	16	-11	16	34*
CCCCCCCCN1CN2Cc3cc(F)ccc3C2CS1(=O)=O (stereo not drawn)	x	x	x	x	-10	x	x
CC(=O)c1cccc(NC(=S)NC2CCCCC2)c1	24	-3	33*	-8	1	16	7
N#CCCN(C(=O)Cn1nc(C(=O)O)c2ccccc2c1=O)c1ccccc1	5	6	103*	9	4	9	0
CC(C(Sc1ccccc1N)c1ccccc1)[N+](=O)[O-] (stereo not drawn)	-2	-21	18*	13	2	3	15*
CCOC(=O)[C@]12CCCCC/C=C\1N(CCc1ccc(Cl)cc1)C(=O)[C@H]2CC(=O)NCCCOC	x	x	x	x	5	x	x
CCSc1c([N+](=O)[O-])c(=O)n(-c2ccccc2)c2ccccc12	-8	x	23*	5	-7	13	21*
COc1cccc(NC(=O)CN(C)C(=O)C23CC4CC(CC(Cl)(C4)C2)C3)c1	x	x	+	x	6	16	-4
CCC(CC)NC(=O)O[C@H]1CC[C@@]23CCCN2C(=O)CCC[C@H]3[C@H]1C	x	x	x	x	12	x	x
Cc1cc(C)cc(C(=O)OCCN(C)C2CN(Cc3cn(Cc4ccc([N+](=O)[O-])cc4)nn3)S(=O)(=O)C2)c1 (stereo not drawn)	x	x	x	x	-5	x	x
COc1ccc(S[C@]2(C(=O)NC3CC3)CC(=O)N[C@@H]2c2ccc(OC)cc2)cc1	x	x	x	x	0	x	x
Cc1ccc2c(c1)sc(C)[n+]2CCCS(=O)(=O)[O-]	-10	19	18*	-2	-14	5	11
SMILES	GSTO1 counter	UBC9 SUMO inh	PAD4 inh	JMJD2C inh	TDP2 inh	Apaf1 inhib	PAD4 FP conf
O=S1(=O)c2c(NCc3ccco3)cccc2Oc2ccccc2CN1Cc1cn(Cc2cccc(F)c2)nn1	x	x	x	x	1	x	x
Cn1nccc1NC(=O)Nc1ccccc1	2	28	-2	4	x	-1	x
Cn1c(C(=O)N2CCOCC2)cc2c(=O)n3ccccc3nc21	1	u	2	-1	-5	2	x
CC(C)c1ccc(/C=N/n2nnnc2Nc2ccccc2)cc1	2	6	15*	6	1	-9	6
Cc1ccc(P(=O)(CSC(=N)N)c2ccc(C)cc2)cc1	5	7	24*	7	0	-18	18*
COc1ccc(NC(=O)CSc2ccc3c4c(cccc24)C(=O)c2ccccc2-3)cc1	3	31	4	-15	8	9	x
FC(F)(F)c1ccccc1NC(=S)OCCN1CCCC12CCC(c1ccccc1)CC2 (stereo not drawn)	x	x	x	x	-6	x	x
CN(CCO)S(=O)(=O)c1ccc2c(c1)C(=NO)c1cc(S(=O)(=O)N(C)CCO)ccc1-2	-8	27	15*	-3	1	-5	-8
O=C(NC1CCCCC1)C(c1cccs1)N(CCCN1CCOCC1)C(=O)c1ccc(-c2ccccc2)[nH]1 (stereo not drawn)	0	-2	63*	10	9	-28	-5
CC[C@@H](C)[C@H](NC(=O)Cc1c(C)c2c(cc(C)c3c(C)c(C)oc32)oc1=O)C(=O)O	x	45	x	-4	-2	20	x
COc1ccc(Cn2cc(CN3[C@H](Cc4ccccc4)COc4cc(Br)ccc4S3(=O)=O)nn2)cc1	x	x	x	x	6	x	x
CCC(Cc1ccccc1)NS(=O)(=O)c1ccc2c(c1)NC(=O)CO2 (stereo not drawn)	22	5	2	10	-5	11	x
Cc1ccc(-c2nc3sc(C#N)c(N)n3c(=O)c2C#N)cc1	36*	31	62*	1	5	8	-4
Cc1ccc(CS(=O)(=O)c2ncc(Cl)c(C(=O)Nc3nnc(C(C)C)s3)n2)cc1	-8	14	95*	-18	1	2	2
CCN(C[C@H]1N[C@@](Cc2ccccc2)(C(=O)OC)[C@H]2C(=O)N(Cc3ccccc3)C(=O)[C@@H]12)S(=O)(=O)c1ccc(-c2ccccc2)cc1	x	x	-1	-16	3	13	x
Cc1ccc(S(=O)(=O)N(CCc2ccccc2)CC(=O)N2CCOCC2)cc1	x	x	x	x	-1	x	x
COC(=O)c1cc(C)nc(Sc2ccccc2N)n1	3	-13	68*	2	1	-29	78*
CC(C)(C)NC(=O)[C@H](c1cccnc1)N(C(=O)c1ccco1)c1ccc(C(C)(C)C)cc1	x	x	x	x	1	x	x
CCOC(=O)c1cc(C)sc1NC(=O)CSC1=NCCS1	1	-2	15*	12	-3	4	19*
Cc1ccnc(NC(=O)Nc2ccc(F)cc2)c1	-1	8	4	23	-2	7	x
